Test results as given in ChEMBL document CHEMBL1154236, “Monoterpenes from Paeonia albiflora and their inhibitory activity on nitric oxide production by lipopolysaccharide-activated microglia” (J Nat Prod, 2009).

Assays:
N9 [1] = experiment: Antiinflammatory activity against mouse N9 cells assessed as LPS-induced nitric oxide production at 1 uM after 48 hrs by Griess reaction relative to control; settings: N9, 48 h
N9 [2] = experiment: Antiinflammatory activity against mouse N9 cells assessed as LPS-induced nitric oxide production at 3 uM after 48 hrs by Griess reaction relative to control; settings: N9, 48 h
N9 [3] = experiment: Antiinflammatory activity against mouse N9 cells assessed as LPS-induced nitric oxide production at 10 uM after 48 hrs by Griess reaction relative to control; settings: N9, 48 h
N9 [4] = experiment: Antiinflammatory activity against mouse N9 cells assessed as LPS-induced nitric oxide production at 30 uM after 48 hrs by Griess reaction relative to control; settings: N9, 48 h
N9 [5] = experiment: Antiinflammatory activity against mouse N9 cells assessed as inhibition of LPS-induced nitric oxide production after 48 hrs by Griess reaction relative to control; settings: N9, 48 h
N9 [6] = experiment: Cytotoxicity against LPS-stimulated mouse N9 cells at 1 to 30 uM after 48 hrs by MTT assay; type: cell-based; settings: n9, 48 h
Outline: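 N9 microglia seeded at 5 × 10^4 cells/well and exposed to compounds with LPS (1 µg/mL) for 48 h. MTT 0.25 mg/mL then added for 3 h at 37 °C. Formazan dissolved in DMSO and absorbance read at 490 nm.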

| SMILES | IC50 (N9 [5]) [µM] | NO production (% of LPS control) at 1 µM (N9 [1]) [%] | NO production (% of LPS control) at 3 µM (N9 [2]) [%] | NO production (% of LPS control) at 10 µM (N9 [3]) [%] | NO production (% of LPS control) at 30 µM (N9 [4]) [%] | Activity (N9 [6]) |
| --- | --- | --- | --- | --- | --- | --- |
| CO[C@]12C[C@]3(C)O[C@H](O1)[C@]1(COC(=O)c4ccccc4)[C@@H]2C[C@]13O[C@@H]1O[C@H](COC(=O)c2cc(O)c(O)c(O)c2)[C@@H](O)[C@H](O)[C@H]1O | > 100 | 80.8 | 113 | 108 | 102 |  |
| CO[C@@H]1C[C@]2(C)OC(=O)[C@]3(COC(=O)c4ccccc4)[C@@H]1C[C@@]23O[C@@H]1O[C@H](CO)[C@@H](O)[C@H](O)[C@H]1O | > 100 | 91.5 | 91.6 | 95.5 | 102 |  |
| COc1cc(C(=O)OC[C@H]2O[C@@H](O[C@@]34C[C@H]5[C@@]3(CO)[C@H]3O[C@]5(O)C[C@]4(C)O3)[C@H](O)[C@@H](O)[C@@H]2O)ccc1O [MUDANPIOSIDE E] | > 100 | 86.2 | 83.9 | 80.9 | 67.4 |  |
| C[C@@]12C[C@@]3(O)O[C@@H](O1)[C@]1(COC(=O)c4ccccc4)[C@@H]3C[C@]12O[C@@H]1O[C@H](COC(=O)c2cc(O)c(O)c(O)c2)[C@@H](O)[C@H](O)[C@H]1O [GALLOYLPAEONIFLORIN] |  | 82.1 | 84.4 | 62.1 | 69.5 | Toxic |
| CO[C@]12C[C@]3(C)O[C@H](O1)[C@]1(COC(=O)c4ccccc4)[C@@H]2C[C@]13O[C@@H]1O[C@H](CO)[C@@H](O)[C@H](O)[C@H]1O | > 100 | 111 | 109 | 107 | 90.4 |  |
| C[C@@]12C[C@@]3(O)O[C@@H](O1)[C@]1(COC(=O)c4ccc(O)cc4)[C@@H]3C[C@]12O[C@@H]1O[C@H](COC(=O)c2ccccc2)[C@@H](O)[C@H](O)[C@H]1O [MUDANPIOSIDE C] | 12.8 | 71.8 | 66.7 | 57.5 | 38.5 |  |
| CO[C@]12C[C@]3(C)O[C@H](O1)[C@]1(CO)[C@@H]2C[C@]13O[C@@H]1O[C@H](CO)[C@@H](O)[C@H](O)[C@H]1O | > 100 | 101 | 104 | 97.4 | 78.9 |  |
| CC12CC3OC4O[C@H](CO)[C@@H](O)[C@H](O)[C@H]4OC34CC1C4(COC(=O)c1ccccc1)C(=O)O2 (stereo not given in full) [LACTIFLORIN] | > 100 | 89.4 | 91.5 | 86.7 | 81.2 |  |
| C[C@@]12CC(=O)[C@H]3C[C@]1(O)O[C@H](O2)[C@@H]3COC(=O)c1ccccc1 [PAEONIFLORIGENONE] |  | 92.6 | 71.9 | 24.5 | 26.7 | Toxic |
| C[C@@]12C[C@@]3(O)O[C@@H](O1)[C@]1(COC(=O)c4ccccc4)[C@@H]3C[C@]12O[C@@H]1O[C@H](COC(=O)c2ccccc2)[C@@H](O)[C@H](O)[C@H]1O [BENZOYLPAEONIFLORIN] |  | 86.3 | 81.4 | 79.5 | 68.6 | Toxic |
| CO[C@]12C[C@]3(C)O[C@H](O1)[C@]1(COC(=O)c4ccccc4)[C@@H]2C[C@]13O[C@@H]1O[C@H](COC(=O)c2ccccc2)[C@@H](O)[C@H](O)[C@H]1O | 22.6 | 91.9 | 95.5 | 70.4 | 34.9 |  |
| CO[C@H]1O[C@@]2(C)CC(=O)[C@H]3C[C@]2(O[C@@H]2O[C@H](CO[C@H]4O[C@@]5(C)CC(=O)[C@H]6C[C@]5(O[C@@H]5O[C@H](CO)[C@@H](O)[C@H](O)[C@H]5O)[C@]46COC(=O)c4ccccc4)[C@@H](O)[C@H](O)[C@H]2O)[C@]13COC(=O)c1ccccc1 [PAEONIDANIN D] |  | 112 | 96.6 | 83.5 | 77.1 | Toxic |
| COc1cc(COC[C@H]2O[C@@H](O[C@@]34C[C@H]5[C@@]3(COC(=O)c3ccccc3)[C@H]3O[C@]5(O)C[C@]4(C)O3)[C@H](O)[C@@H](O)[C@@H]2O)ccc1O | > 100 | 107 | 106 | 99.8 | 90.1 |  |
| COc1cc(/C=C/C(=O)CC(=O)/C=C/c2ccc(O)c(OC)c2)ccc1O [CURCUMIN] | 13.5 | 86.6 | 75.6 | 56.1 | 35.2 |  |
| C[C@@]12C[C@@]3(O)O[C@@H](O1)[C@]1(COC(=O)c4ccc(O)cc4)[C@@H]3C[C@]12O[C@@H]1O[C@H](CO)[C@@H](O)[C@H](O)[C@H]1O [OXYPAEONIFLORIN] | > 100 | 71.7 | 83 | 76.6 | 76.6 |  |
| C[C@@]12C[C@@]3(O)O[C@@H](O1)[C@]1(COC(=O)c4ccccc4)[C@@H]3C[C@]12O[C@@H]1O[C@H](CO[C@H]2O[C@H](CO)[C@@H](O)[C@H](O)[C@H]2O)[C@@H](O)[C@H](O)[C@H]1O | > 100 | 90.1 | 91.5 | 85.1 | 70.5 |  |
| CO[C@H]1O[C@@]2(C)CC(=O)[C@H]3C[C@]2(O)[C@]13COC(=O)c1ccccc1 [PAEONIDANGENIN] | > 100 | 89.9 | 91.5 | 85 | 66.2 |  |

Now from value to compound, other results behind:

| IC50 (N9 [5]) [µM] | SMILES | NO production (% of LPS control) at 1 µM (N9 [1]) [%] | NO production (% of LPS control) at 3 µM (N9 [2]) [%] | NO production (% of LPS control) at 10 µM (N9 [3]) [%] | NO production (% of LPS control) at 30 µM (N9 [4]) [%] | Activity (N9 [6]) |
| --- | --- | --- | --- | --- | --- | --- |
| 13.9 | CO[C@H]1O[C@@]2(C)CC(=O)[C@H]3C[C@]2(O[C@@H]2O[C@H](COC(=O)c4cc(O)c(O)c(O)c4)[C@@H](O)[C@H](O)[C@H]2O)[C@]13COC(=O)c1ccccc1 [PAEONIDANIN B] | 63 | 64.1 | 52.2 | 43.5 |  |
| 27.8 | C[C@@]12C[C@@]3(O)O[C@@H](O1)[C@]1(COC(=O)c4ccccc4)[C@H]3C[C@@]12O[C@@H]1O[C@H](CO)[C@@H](O)[C@H](O)[C@H]1O [PAEONIFLORIN] | 100 | 87.8 | 79.5 | 66.7 |  |
| > 100 | C[C@]12C[C@@H](O)[C@H]3C[C@]1(O[C@@H]1O[C@H](COC(=O)c4ccccc4)[C@@H](O)[C@H](O)[C@H]1O)[C@]3(COC(=O)c1ccccc1)C(=O)O2 [PAEONIVAYIN] | 86.7 | 88.3 | 82 | 82.6 |  |
| 36.2 | CO[C@H]1O[C@@]2(C)CC(=O)[C@H]3C[C@]2(O[C@@H]2O[C@H](COC(=O)c4ccccc4)[C@@H](O)[C@H](O)[C@H]2O)[C@]13COC(=O)c1ccccc1 [PAEONIDANIN A] | 86.6 | 74.9 | 59.1 | 57.2 |  |
| 64.7 | C[C@]12CC(=O)[C@H]3C[C@]1(O[C@@H]1O[C@H](CO)[C@@H](O)[C@H](O)[C@H]1O)[C@]3(COC(=O)c1ccccc1)[C@@H](OC[C@H]1O[C@@H](O[C@@]34C[C@H]5[C@@]3(COC(=O)c3ccccc3)[C@H]3O[C@]5(O)C[C@]4(C)O3)[C@H](O)[C@@H](O)[C@@H]1O)O2 [PAEONIDANIN E] | 102 | 102 | 88.8 | 69.2 |  |
| 61.8 | C[C@@H]1CC(=O)[C@H]2C[C@]1(O)[C@]2(C)COC(=O)c1cc(O)c(O)c(O)c1 [PAEONIFLORONE] | 91.3 | 83.8 | 67.5 | 64.1 |  |
| > 100 | CO[C@H]1O[C@@]2(C)CC(=O)[C@H]3C[C@]2(O[C@@H]2O[C@H](COC(=O)c4ccccc4)[C@@H](O)[C@H](O)[C@H]2O)[C@]13COC(=O)c1ccc(O)cc1 [PAEONIDANIN C] | 106 | 111 | 94.3 | 80.3 |  |
